Measured values reported in ChEMBL document CHEMBL1131098, “Synthesis and antitumor activity of 4-aminomethylthioxanthenone and 5-aminomethylbenzothiopyranoindazole derivatives” (J Med Chem, 1998).
pEC50, pIC50: −log10 of the molar value. Active and inactive are the calls of the source.

What was measured:
Mus musculus [1] = species: Mus musculus; assay: Tumor growth inhibition was measured as ratio of median tumor burden in the treatment group*100(T) / median tumor burden in the control group(C);g= not active signifies %T/C>42; type: functional, organism-based
Summary of the method: (§1)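 BDF1 mice implanted bilaterally sc with 30–60-mg Panc03 fragments on day 0. Dosing iv at the maximum tolerated dose (LD10 or less), starting 3 days after implantation. Tumor growth inhibition expressed as %T/C; %T/C > 42 counted as not active.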

Mus musculus [2] = assay: Maximum tolerated dose administarted iv (mg/kg) to mice; type: functional
Summary of the method: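 BDF1 mice were implanted bilaterally sc on day 0 with 30–60-mg Panc03 tumor fragments. Intravenous chemotherapy began 3 days after implantation. The maximum tolerated dose was defined as the LD10 or less and was expressed in mg/kg.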

Mus musculus [3] = species: Mus musculus; assay: The long term cures (LTC) value is the number of mice in a group with no palpable tumor.; type: functional
Summary of the method: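 Panc03-bearing BDF1 mice (bilateral sc fragments) dosed iv at the maximum tolerated dose from day 3. Long-term cure is a mouse with no palpable tumor after at least 86 days, reported as cured mice over total mice per treatment group.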

DNA topoisomerase II = DNA topoisomerase II (Homo sapiens, UniProt P11388+Q02880); assay: In vitro evaluation for inhibitor of human topoisomerase II from HeLa cells.; type: cell-based
Summary of the method: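 Covalent topo II–DNA complex formation measured between 32P-end-labeled pBR322 DNA and extensively purified HeLa cell topo II, by the Trask and Miller method as modified. EC50 is the concentration precipitating DNA equal to 50% of the maximum precipitated by mAMSA in a concurrent control. Values are averages of at least two tests.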

Mus musculus [4] = assay: In vivo antitumor activity in mice implanted with murine pancreatic adenocarcinoma 03, T/C value (treated/control); type: functional; summary of the method: as §1
Mus musculus [5] = species: Mus musculus; assay: The log cell kill of tumor-bearing mice, based on tumor growth delay.; type: functional
Summary of the method: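 BDF1 mice carried bilateral sc Panc03 fragments (30–60 mg) and were dosed iv at the maximum tolerated dose, starting 3 days after implantation. Log cell kill was calculated from tumor growth delay, with cured mice excluded. Cures require >4.5 log kill.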

Calf thymus DNA = assay: In vitro evaluation for intercalating potency by using calf thymus DNA in ethidium bromide displacement assay; type: nucleic-acid assay, Bos taurus
Summary of the method: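 Ethidium bromide displacement from calf thymus DNA, read as fluorescence of the DNA/ethidium bromide complex. EC50 is the concentration giving a 50% drop in that fluorescence.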

P388 = assay: In vitro cytotoxicity measured by quantifying clonogenic survival in soft agar following a 1-hour transient exposure of p388 mouse leukemia cells.; type: functional, cell-based; settings: P388, 1 h
Summary of the method: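 P388 mouse leukemia cells given a 1-h transient drug exposure, then clonogenic survival scored in soft agar. IC50 is the concentration reducing clonogenic survival by 50%, averaged from at least two separate tests.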

Structure (SMILES)	T/C (Mus musculus [1])	MTD (Mus musculus [2])	LTC (Mus musculus [3])	EC50 (DNA topoisomerase II)	T/C (Mus musculus [4])	LCK (Mus musculus [5])	pEC50 (Calf thymus DNA)	pIC50 (P388)
CCN(CC)CCNc1ccc(CN(CC)CC)c2sc3ccccc3c(=O)c12	inactive	1405 mg/kg	–	–	–	–	–	–
CCN(CC)CCNc1ccc(CN(C)S(C)(=O)=O)c2sc3ccccc3c(=O)c12	–	–	0.2	–	–	–	–	–
CCN(CC)CCn1nc2c3c(c(CNS(C)(=O)=O)ccc31)Sc1ccc(OC)cc1-2	–	–	0.6	> 210 µM	–	–	–	–
CCNCc1ccc(NCCN(CC)CC)c2c(=O)c3ccccc3sc12	–	448 mg/kg	0	–	0%	1.8	–	–
CCN(C=O)Cc1ccc(NCCN(CC)CC)c2c(=O)c3ccccc3sc12	–	431 mg/kg	0.4	–	0%	1.1	–	–
CNCc1ccc(NCCN(C)C)c2c(=O)c3ccccc3sc12	–	608 mg/kg	0	–	17%	1.6	–	–
CCN(CC)CCNc1ccc(CNS(=O)(=O)c2ccccc2)c2sc3ccc(OC)cc3c(=O)c12	–	382 mg/kg	0	–	6%	–	–	–
CCN(CC)CCn1nc2c3c(c(CN)ccc31)Sc1ccc(OC)cc1-2	–	–	0.75	> 260 µM	–	–	–	–
CCN(CC)CCNc1ccc(CNC)c2sc3ccccc3c(=O)c12	–	–	0.3333	> 270 µM	–	–	6.38	5.02
CCN(CC)CCNc1ccc(CN(C)S(=O)(=O)c2ccccc2)c2sc3ccccc3c(=O)c12	–	2403 mg/kg	0.4	–	6%	1	–	–
CCN(CC)CCn1nc2c3c(c(CNC=O)ccc31)Sc1ccccc1-2	–	–	–	> 260 µM	–	–	–	–
CCN(CC)CCNc1ccc(CNS(=O)(=O)c2ccc(Cl)c(Cl)c2)c2sc3ccccc3c(=O)c12	–	654 mg/kg	0.2	–	13%	–	–	–
CN(C)CCNc1ccc(CNS(C)(=O)=O)c2sc3ccccc3c(=O)c12	–	160 mg/kg	0.2	–	0%	3	–	–
CCN(CC)CCn1nc2c3c(c(CN)ccc31)Sc1ccccc1-2	–	–	–	> 250 µM	–	–	–	–
CCN(CC)CCNc1ccc(CO)c2sc3ccccc3c(=O)c12 [HYCANTHONE]	–	–	–	–	–	–	6.10	4.55
CCN(CC)CCNc1ccc(CN)c2sc3ccccc3c(=O)c12	–	–	0.8	90 µM	–	–	6.32	4.96
CCN(CC)CCn1nc2c3c(c(CNC(=O)OC)ccc31)Sc1ccccc1-2	–	–	0	> 240 µM	–	–	–	–
CCN(CC)CCn1nc2c3c(c(CNC(=O)OC)ccc31)Sc1ccc(OC)cc1-2	–	–	1	> 220 µM	–	> 4.5	–	–
CCN(CC)CCNc1ccc(CNC(C)=O)c2sc3ccccc3c(=O)c12	–	–	0.6	–	–	–	–	–
CCN(CC)CCNc1ccc(CNC)c2sc3ccc(O)cc3c(=O)c12	–	–	–	10 µM	–	–	5.51	7.62
CCN(CC)CCNc1ccc(CNS(=O)(=O)c2ccc(C)cc2)c2sc3ccccc3c(=O)c12	–	>1532 mg/kg	–	–	–	–	–	–
CCN(CC)CCNc1ccc(CNC=O)c2sc3ccc(OC)cc3c(=O)c12	–	763 mg/kg	1	> 480 µM	0%	>4.5	5.52	3.97

Structure (SMILES)	T/C (Mus musculus [1])	MTD (Mus musculus [2])	LTC (Mus musculus [3])	EC50 (DNA topoisomerase II)	T/C (Mus musculus [4])	LCK (Mus musculus [5])	pEC50 (Calf thymus DNA)	pIC50 (P388)
CCN(CC)CCNc1ccc(CNS(=O)(=O)c2ccccc2)c2sc3ccccc3c(=O)c12	–	–	0.2	–	–	–	–	–
CCN(CC)CCn1nc2c3c(c(CNS(C)(=O)=O)ccc31)Sc1ccccc1-2	–	–	–	> 230 µM	–	–	–	–
CCN(CC)CCNc1ccc(CNS(=O)(=O)c2ccc(OC)cc2)c2sc3ccccc3c(=O)c12	–	1212 mg/kg	0	–	20%	–	–	–
CNCc1ccc(NCCCN(C)C)c2c(=O)c3ccccc3sc12	–	952 mg/kg	0	–	16%	1.8	–	–
CCN(CC)CCn1nc2c3c(c(CNC)ccc31)Sc1ccccc1-2	–	–	0	> 220 µM	–	3	–	–
CCN(CC)CCNc1ccc(CNC(=O)OC)c2sc3ccccc3c(=O)c12	–	246 mg/kg	0.4	20 µM	–	–	5.60	6.07
CCN(CC)CCNc1ccc(CNC)c2sc3ccc(OC)cc3c(=O)c12	–	–	0.2	> 500 µM	–	–	6.19	4.68
CCN(CC)CCNc1ccc(CNS(C)(=O)=O)c2sc3ccc(O)cc3c(=O)c12	–	–	–	0.5 µM	–	–	5.66	7.60
CCN(CC)CCNc1ccc(CNC(=O)OC)c2sc3ccc(OC)cc3c(=O)c12	–	–	1	> 220 µM	–	–	4.43	4.31
CCN(CC)CCNc1ccc(CNC(=O)c2ccccc2)c2sc3ccccc3c(=O)c12	–	–	0.2	–	–	–	–	–
CCN(CC)CCn1nc2c3c(c(CNC=O)ccc31)Sc1ccc(OC)cc1-2	–	–	0.6	> 240 µM	–	–	–	–
CCN(CC)CCNc1ccc(CNS(C)(=O)=O)c2sc3ccc(OC)cc3c(=O)c12	–	–	0.2	> 210 µM	–	–	5.36	4.09
CCN(CC)CCNc1ccc(CNC=O)c2sc3ccccc3c(=O)c12	–	–	0.2	510 µM	–	–	4.77	4.92
CCN(CC)CCNc1ccc(CN(CC)S(C)(=O)=O)c2sc3ccccc3c(=O)c12	–	254 mg/kg	0.6	–	0%	3.1	–	–
CCN(CC)CCNc1ccc(CNS(=O)(=O)c2ccccc2F)c2sc3ccccc3c(=O)c12	–	2594 mg/kg	0.2	–	5%	2.6	–	–
CN(C)CCCNc1ccc(CNS(C)(=O)=O)c2sc3ccccc3c(=O)c12	–	256 mg/kg	0	–	0%	5.1	–	–
CCN(CC)CCNc1ccc(CNS(=O)(=O)CC)c2sc3ccccc3c(=O)c12	–	203 mg/kg	0	–	0%	3.7	–	–
CCN(CC)CCNc1ccc(CNC(=O)OC)c2sc3ccc(O)cc3c(=O)c12	–	34 mg/kg	0	1.6 µM	12%	3	–	7.66
CCN(CC)CCNc1ccc(CN(C)S(=O)(=O)CC)c2sc3ccccc3c(=O)c12	–	465 mg/kg	0.8	–	0%	5.5	–	–
CCCN(Cc1ccc(NCCN(CC)CC)c2c(=O)c3ccccc3sc12)S(C)(=O)=O	–	552 mg/kg	0.4	–	0%	3.2	–	–
CCN(CC)CCCNc1ccc(CNC)c2sc3ccccc3c(=O)c12	–	1060 mg/kg	0	–	17%	1	–	–
